Data on 21 compounds can be found in ChEMBL document CHEMBL2311269, “Identification of benzofuran-3-yl(phenyl)methanones as novel SIRT1 inhibitors: binding mode, inhibitory mechanism and biological action” (Eur J Med Chem, 2013).

Activity calls are given as the source filed them. No cut-off for these calls is given here.

One may read the IC50 as the concentration that inhibits the measured activity by half. One may read the Ki as a dissociation constant, usually derived from enzyme kinetics or from competition with a known ligand.

Test [1] addresses T1, NAD-dependent protein deacetylase sirtuin-1 (Homo sapiens, UniProt Q96EB6).
T1 sequence (Q96EB6 whole entry): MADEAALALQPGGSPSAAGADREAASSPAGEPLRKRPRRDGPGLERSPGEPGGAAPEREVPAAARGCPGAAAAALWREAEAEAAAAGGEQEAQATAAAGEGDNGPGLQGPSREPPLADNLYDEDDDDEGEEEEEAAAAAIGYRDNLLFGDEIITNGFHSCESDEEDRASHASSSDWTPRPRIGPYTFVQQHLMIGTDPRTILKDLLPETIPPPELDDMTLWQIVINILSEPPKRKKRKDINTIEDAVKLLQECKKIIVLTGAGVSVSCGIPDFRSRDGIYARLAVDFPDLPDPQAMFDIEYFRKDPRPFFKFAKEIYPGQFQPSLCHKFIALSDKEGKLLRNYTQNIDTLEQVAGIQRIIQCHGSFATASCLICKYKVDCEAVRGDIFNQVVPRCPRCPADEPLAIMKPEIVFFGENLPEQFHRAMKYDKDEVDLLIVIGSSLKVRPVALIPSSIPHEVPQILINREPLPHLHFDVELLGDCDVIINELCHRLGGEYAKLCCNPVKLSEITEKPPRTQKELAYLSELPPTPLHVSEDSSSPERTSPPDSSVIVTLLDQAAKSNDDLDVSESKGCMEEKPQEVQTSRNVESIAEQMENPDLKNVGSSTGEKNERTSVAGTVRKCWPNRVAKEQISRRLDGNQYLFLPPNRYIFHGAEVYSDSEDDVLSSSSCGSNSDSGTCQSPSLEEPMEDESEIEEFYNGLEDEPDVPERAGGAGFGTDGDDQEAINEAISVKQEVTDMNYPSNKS
The test is described as follows: Inhibition of N-terminal His6-tagged SIRT1 coding region (156-664) (unknown origin) expressed in Escherichia coli BL21(DE3) using 31.25 uM ac-RHKKac-AMC and 750 uM NAD+ as substrate after 45 mins by fluorometric analysis.

The target of test [2] is T2, NAD-dependent protein deacetylase sirtuin-1 (Homo sapiens, UniProt Q96EB6, I347A). The test can be described thus: Inhibition of N-terminal His6-tagged SIRT1 I347A mutant (unknown origin) expressed in Escherichia coli BL21(DE3) using ac-RHKKac-AMC as substrate after 45 mins by fluorometric analysis. The method in brief:
(§1)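 Mutant SIRT1 enzyme levels were set to give the same deacetylase activity as wild type. The AMC-peptide/NAD+ fluorogenic assay ran in Tris pH 8.0 buffer for 45 min at room temperature, followed by nicotinamide stop, trypsin development and a 340/490 nm fluorescence read. IC50 was obtained by curve fitting.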

Test [3] deals with T2, NAD-dependent protein deacetylase sirtuin-1. The test can be described thus: Mixed type inhibition of N-terminal His6-tagged SIRT1 I347A mutant (unknown origin) expressed in Escherichia coli BL21(DE3) using NAD+ as substrate by Lineweaver-Burk plot analysis in presence of ac-RHKKac-AMC. Summed up:
(§2)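 Velocities of each SIRT1 point mutant were measured at varied inhibitor concentrations with NAD+ varied and peptide present. Reciprocal velocities were plotted against 1/[NAD+], the slopes were replotted versus inhibitor concentration, and Ki was taken from the x-intercepts of these secondary plots.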

Test [4] deals with T3, NAD-dependent protein deacetylase sirtuin-1 (Homo sapiens, UniProt Q96EB6, F312L). The test can be described thus: Mixed type inhibition of N-terminal His6-tagged SIRT1 F312L mutant (unknown origin) expressed in Escherichia coli BL21(DE3) using NAD+ as substrate by Lineweaver-Burk plot analysis in presence of ac-RHKKac-AMC. Summed up: as §2
T3 sequence (Q96EB6 2-747 F312L limits assumed): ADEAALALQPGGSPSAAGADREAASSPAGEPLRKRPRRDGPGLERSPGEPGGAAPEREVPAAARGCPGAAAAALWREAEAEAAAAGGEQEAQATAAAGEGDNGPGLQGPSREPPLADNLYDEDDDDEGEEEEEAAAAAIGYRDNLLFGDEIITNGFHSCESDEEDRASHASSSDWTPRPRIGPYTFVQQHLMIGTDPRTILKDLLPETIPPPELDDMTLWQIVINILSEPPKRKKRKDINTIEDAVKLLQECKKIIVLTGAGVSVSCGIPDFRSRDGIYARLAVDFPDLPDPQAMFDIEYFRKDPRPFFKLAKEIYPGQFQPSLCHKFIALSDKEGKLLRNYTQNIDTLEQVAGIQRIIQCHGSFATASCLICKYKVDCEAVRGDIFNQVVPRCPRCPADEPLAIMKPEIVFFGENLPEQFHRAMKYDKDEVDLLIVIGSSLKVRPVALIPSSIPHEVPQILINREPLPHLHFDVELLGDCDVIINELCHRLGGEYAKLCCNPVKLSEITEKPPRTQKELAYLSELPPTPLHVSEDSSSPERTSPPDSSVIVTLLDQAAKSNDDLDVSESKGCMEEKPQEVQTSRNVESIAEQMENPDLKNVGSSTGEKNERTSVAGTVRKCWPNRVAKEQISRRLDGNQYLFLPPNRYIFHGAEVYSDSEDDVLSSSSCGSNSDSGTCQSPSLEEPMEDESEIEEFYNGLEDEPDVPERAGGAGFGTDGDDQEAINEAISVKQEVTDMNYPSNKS
Another test has as its system MCF7. The test can be described thus: Effect on p53 protein level in human MCF7 cells at 1.2 to 100 uM after 6 hrs by Western blot analysis. Format: functional, cell-based. The method in brief:
(§3)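 MCF-7 cells grown in DMEM with 10% fetal calf serum were treated with graded inhibitor concentrations. Lysate protein was run on a 9% gel, transferred to nitrocellulose, blocked 1 h at room temperature in 5% milk/TBST, and probed for acetyl-p53 and total p53.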
Background: A western blot detects proteins with antibodies after separation by electrophoresis.

In test [5] the target is T4, NAD-dependent protein deacetylase sirtuin-1 (Homo sapiens, UniProt Q96EB6, N346A). The test can be described thus: Inhibition of N-terminal His6-tagged SIRT1 N346A mutant (unknown origin) expressed in Escherichia coli BL21(DE3) using ac-RHKKac-AMC as substrate after 45 mins by fluorometric analysis. Summed up: as §1
T4 sequence (Q96EB6 2-747 N346A limits assumed): as the sequence (Q96EB6 2-747 F312L limits assumed) above, with L311F, N345A counted along it
The target in test [6] is T5, NAD-dependent protein deacetylase sirtuin-1 (Homo sapiens) (UniProt Q96EB6).
T5 sequence (whole entry): T1 sequence (Q96EB6 whole entry)
The test can be described thus: Inhibition of SIRT1-mediated p53 deacetylation in human MCF7 cells after 6 hrs by Western blot analysis. Format: cell-based. Summed up:
as §3

Test [7] addresses T6, NAD-dependent protein deacetylase sirtuin-1 (Homo sapiens, UniProt Q96EB6, F273L). The test is described as follows: Mixed type inhibition of N-terminal His6-tagged SIRT1 F273L mutant (unknown origin) expressed in Escherichia coli BL21(DE3) using NAD+ as substrate by Lineweaver-Burk plot analysis in presence of ac-RHKKac-AMC. Summed up:
as §2

Test [8] has as its target T5, NAD-dependent protein deacetylase sirtuin-1 (Homo sapiens). The test is described as follows: Inhibition of N-terminal His6-tagged SIRT1 coding region (156-664) (unknown origin) expressed in Escherichia coli BL21(DE3) using 100 uM ac-RHKKac-AMC and 20 uM NAD+ as substrate after 45 mins by fluorometric analysis.
Test [9] addresses T6, NAD-dependent protein deacetylase sirtuin-1. The test is described as follows: Inhibition of N-terminal His6-tagged SIRT1 F273L mutant (unknown origin) expressed in Escherichia coli BL21(DE3) using ac-RHKKac-AMC as substrate after 45 mins by fluorometric analysis. The method in brief: as §1
Test [10] addresses T4, NAD-dependent protein deacetylase sirtuin-1. The test is described as follows: Mixed type inhibition of N-terminal His6-tagged SIRT1 N346A mutant (unknown origin) expressed in Escherichia coli BL21(DE3) using NAD+ as substrate by Lineweaver-Burk plot analysis in presence of ac-RHKKac-AMC. The method in brief: as §2
The target in test [11] is T5, NAD-dependent protein deacetylase sirtuin-1 (Homo sapiens). The test can be described thus: Noncompetitive inhibition of N-terminal His6-tagged SIRT1 coding region (156-664) (unknown origin) expressed in Escherichia coli BL21(DE3) using ac-RHKKac-AMC as substrate by Lineweaver-Burk plot analysis in presence of NAD+.
For test [12], the target named is T1, NAD-dependent protein deacetylase sirtuin-1. The test is described as follows: Mixed-type inhibition of N-terminal His6-tagged SIRT1 coding region (156-664) (unknown origin) expressed in Escherichia coli BL21(DE3) using NAD+ as substrate by Lineweaver-Burk plot analysis in presence of ac-RHKKac-AMC. The method in brief: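 With ac-RHKK(ac)-AMC held fixed, NAD+ was varied at several inhibitor concentrations. Fluorogenic deacetylation velocities were analysed by Lineweaver–Burk plots against NAD+ concentration.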

Test [13] concerns T7, NAD-dependent protein deacetylase sirtuin-3, mitochondrial (Homo sapiens), Q9NTG7 [L195F].
T7 sequence (whole entry): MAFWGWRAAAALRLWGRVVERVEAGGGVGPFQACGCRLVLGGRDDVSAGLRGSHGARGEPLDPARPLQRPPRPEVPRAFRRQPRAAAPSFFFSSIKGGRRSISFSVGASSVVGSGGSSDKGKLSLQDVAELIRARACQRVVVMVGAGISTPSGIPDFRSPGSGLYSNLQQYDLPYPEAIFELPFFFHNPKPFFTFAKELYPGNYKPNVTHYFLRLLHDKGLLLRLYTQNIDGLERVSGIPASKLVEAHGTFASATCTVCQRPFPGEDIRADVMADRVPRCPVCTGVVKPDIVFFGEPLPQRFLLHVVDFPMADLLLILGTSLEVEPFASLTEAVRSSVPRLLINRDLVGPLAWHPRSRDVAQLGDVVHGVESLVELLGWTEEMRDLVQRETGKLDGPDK
The test can be described thus: Inhibition of N-terminal His6-tagged SIRT3 L195F mutant (unknown origin) expressed in Escherichia coli BL21(DE3) using ac-RHKKac-AMC as substrate at 50 to 100 uM after 45 mins by fluorometric analysis.

The target in test [14] is T3, NAD-dependent protein deacetylase sirtuin-1. The test is described as follows: Inhibition of N-terminal His6-tagged SIRT1 F312L mutant (unknown origin) expressed in Escherichia coli BL21(DE3) using ac-RHKKac-AMC as substrate after 45 mins by fluorometric analysis. The method in brief:
as §1

Test [15] addresses T5, NAD-dependent protein deacetylase sirtuin-1 (Homo sapiens). The test is described as follows: Reversible inhibition of N-terminal His6-tagged SIRT1 coding region (156-664) (unknown origin) expressed in Escherichia coli BL21(DE3) using ac-RHKKac-AMC as substrate incubated at 10-fold IC50 for 30 mins followed by 100-fold dilution measured up to 40 mins by fluorometric analysis. Summed up:
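Enzyme was preincubated with inhibitor or DMSO at room temperature for 30 min, then rapidly diluted 100-fold into reaction buffer containing NAD+ and ac-RHKK(ac)-AMC. Deacetylated product was monitored over time, and the slope of the inhibitor curve was compared with the DMSO control.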

T2 sequence (Q96EB6 2-747 I347A limits assumed): as the sequence (Q96EB6 2-747 F312L limits assumed) above, with L311F, I346A counted along it
T6 sequence (Q96EB6 2-747 F273L limits assumed): as the sequence (Q96EB6 2-747 F312L limits assumed) above, with F272L, L311F counted along it

With `COc1ccc(OC)c(C(=O)c2coc3cc(Br)c(O)c(Br)c23)c1`, the IC50 in test [1] is more than 300 µM. Still for that read-out and setting: under `CC(=O)Oc1ccc2occ(C(=O)c3ccccc3)c2c1` stands more than 300 µM; under `Cc1ccc(C(=O)c2coc3c2cc(O)c2ccccc23)cc1`, more than 300 µM; under `Cc1cc2occ(C(=O)c3ccc(Cl)cc3)c2cc1O`, 88 µM. With `COc1cc2c(C(=O)c3ccc(Br)cc3)c(C)oc2c2ccccc12`, the IC50 in [1] was more than 300 µM. Compound `Cc1oc2ccc(O)cc2c1C(=O)c1ccc(Br)cc1` returned an IC50 in [1] of 243 µM. The compound `O=C(c1cccc(O)c1)c1coc2ccc(O)cc12` showed an IC50 in test [1] of 31.2 µM. In turn, `COc1ccc(O)c(C(=O)c2coc3ccc(O)cc23)c1` gave an IC50 in test [1] of 45.1 µM. On to `O=C(c1ccc(Br)cc1)c1coc2ccc(O)cc12`, for which the IC50 in test [1] is 240 µM. Still for that read-out and setting: the result for `O=C(c1ccc(Br)cc1)c1coc2c1cc(O)c1ccccc12` reads 146 µM; that for `O=C(c1ccc(OCc2ccccc2)cc1)c1coc2cc(Br)c(O)c(Br)c12`, more than 300 µM. `O=C(c1cc(O)ccc1O)c1coc2ccc(O)cc12`: the IC50 in [2] was 421 µM; in test [1], 2.8 µM; in test [5], 283 µM; in test [9], 491 µM; in test [14] it was 550 µM. Also, the Ki in [3] was determined as 174 µM; in test [4], 254 µM; in test [7] it was 219 µM; in [10] it was 253 µM; in test [12], 800 nM. In addition, the result in the test with MCF7 was inactive. In addition, in test [6], the inhibition entry was “Dose-dependent effect”. Further, the inhibition entry in test [8], in test [11], in [13] and in test [15] was “Active” throughout. In test [1], `O=C(c1ccccc1)c1coc2c1cc(O)c1ccccc12` yielded an IC50 of more than 300 µM.

Consider `O=C(c1ccccc1)c1coc2ccc(O)c(CN3CCOCC3)c12`, for which, in [1], the IC50 was more than 300 µM. With `COc1ccc(O)cc1C(=O)c1coc2ccc(O)cc12`, the IC50 in [1] stood at 41.7 µM. In test [1], `COc1ccc(C(=O)c2coc3c2cc(O)c2ccccc23)cc1` showed a concentration for half-maximal inhibition (IC50) of 256 µM. `COc1ccc(OC)c(C(=O)c2coc3ccc(O)c(CN4CCOCC4)c23)c1`: the IC50 in [1] is more than 300 µM.

In [1], `COc1ccc(OC)c(C(=O)c2coc3ccc(O)cc23)c1` came in with an IC50 of more than 300 µM. In turn, `O=C(c1ccccc1)c1coc2cc(Br)c(O)c(Br)c12` showed an IC50 in test [1] of 198 µM. Same read-out and setting: the result for `O=C(c1ccccc1O)c1coc2ccc(O)cc12` reads 71.4 µM; that for `COc1ccc(OC)c(C(=O)c2coc3ccc(OC(C)=O)cc23)c1`, more than 300 µM.
